pEC50, pIC50: −log10 of the molar value. The source made the active and inactive calls. The rule behind the calls is not given here.
Key:
[1] = Cytotoxicity against human thymidine kinase-negative OST cells after 3 to 4 days; type: cell-based
[2] = Cytotoxicity against human PBMC cells after 3 to 4 days; type: cell-based
[3] = Antiviral activity against SIV mac251 infected in human HUT78 cells assessed as prevention of syncytium formation between persistently SIV mac251-infected HUT-78 cells and uninfected CEM cells after 3 to 4 days by ELISA; type: functional, cell-based, Simian immunodeficiency virus - mac; settings: Simian immunodeficiency virus, 251, CCRF-CEM
[4] = tested on: Human immunodeficiency virus 1; assay: Antiviral activity against compound pretreated X4 tropic HIV-1 3B infected in human Raji cells expressing DC-SIGN gene assessed as prevention of syncytium formation between persistently HIV-1 3B-infected Raji cells and uninfected human C8166 cells after 42 hrs by microscopic analysis; type: functional, organism-based; settings: Human immunodeficiency virus 1, 3B
Outline: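 Compound-pretreated virus captured by Raji/DC-SIGN cells for 60 min at 37°C, washed, then 200 μl mixed with 2 × 10^5 C8166 cells (further 5-fold dilution) and incubated 36–48 h at 37°C; syncytium formation scored microscopically.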

[5] = Antiviral activity against SIV mac251 infected in human Raji cells expressing DC-SIGN gene assessed as inhibition of virus capture by Raji cells after 60 mins by ELISA; type: functional, cell-based, Simian immunodeficiency virus - mac; settings: Simian immunodeficiency virus, 251, Raji, 1 h
[6] = tested on: Human immunodeficiency virus 1; assay: Binding affinity to HIV-1 HXB2 gp41 after 6 mins by SPR analysis
[7] = tested on: Human immunodeficiency virus 1; assay: Antiviral activity against compound pretreated HIV-1 3B isolate 42 harboring gp120 mutant infected in human CEM cells assessed as inhibition of virus-induced cytopathicity after 3 to 4 days by microscopic analysis; type: functional, organism-based; settings: Human immunodeficiency virus 1, 3B isolate 42, CCRF-CEM
Outline: (§1)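 CEM or C8166 cells at 5 × 10^5/ml infected with HIV-1 at 100 CCID50 per ml, then mixed 1:1 with compound dilutions and held at 37°C for 3–4 days. Giant cells were counted microscopically at ×100 against untreated infected cultures. EC50 is the concentration cutting syncytium formation by 50%.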

PBMC [8] = assay: Immunostimulatory activity against human PBMC assessed as IL1-beta production at 21 uM after 72 hrs; type: functional, cell-based
Outline: (§2)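 Unstimulated PBMCs and PHA-blasts from three donors, in three independent experiments, cultured with test compound at 20 μg/ml (21 or 22 μM). Supernatants collected after 72 h. The cytokine profile was read on a Bio-Plex 27-plex human cytokine bead immunoassay, using beads coupled to cytokine-specific monoclonal antibodies and run per the kit instructions.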

PBMC [9] = assay: Immunostimulatory activity against human PBMC assessed as IL-8 production at 21 uM after 72 hrs; type: functional, cell-based; outline: as §2
PBMC [10] = assay: Immunostimulatory activity against human PBMC assessed as IL-10 production at 21 uM after 72 hrs; type: functional, cell-based
Outline: (§3)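 PBMCs and PHA blasts from three donors (three independent experiments) cultured with 21 μM compound; supernatants collected at 72 h; cytokines quantified with the Bio-Plex human 27-plex bead immunoassay.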

PBMC [11] = assay: Immunostimulatory activity against human PBMC assessed as IL-12 production at 21 uM after 72 hrs; type: functional, cell-based; outline: as §2
PBMC [12] = assay: Immunostimulatory activity against human PBMC assessed as IL-15 production at 21 uM after 72 hrs; type: functional, cell-based; outline: as §2
PBMC [13] = assay: Immunostimulatory activity against human PBMC assessed as G-CSF production at 21 uM after 72 hrs; type: functional, cell-based; outline: as §3
PBMC [14] = assay: Immunostimulatory activity against human PBMC assessed as GM-CSF production at 21 uM after 72 hrs; type: functional, cell-based; outline: as §3
PBMC [15] = assay: Immunostimulatory activity against human PBMC assessed as MCP-1 production at 21 uM after 72 hrs; type: functional, cell-based; outline: as §2
PBMC [16] = assay: Immunostimulatory activity against human PBMC assessed as IL-4 production at 22 uM after 72 hrs; type: functional, cell-based; outline: as §2
PBMC [17] = assay: Immunostimulatory activity against human PBMC assessed as IL-6 production at 22 uM after 72 hrs; type: functional, cell-based; outline: as §2
PBMC [18] = assay: Immunostimulatory activity against human PBMC assessed as IL-8 production at 22 uM after 72 hrs; type: functional, cell-based; outline: as §2
PBMC [19] = assay: Immunostimulatory activity against human PBMC assessed as IL-10 production at 22 uM after 72 hrs; type: functional, cell-based
PBMC [20] = assay: Immunostimulatory activity against human PBMC assessed as IL-15 production at 22 uM after 72 hrs; type: functional, cell-based; outline: as §2
PBMC [21] = assay: Immunostimulatory activity against human PBMC assessed as G-CSF production at 22 uM after 72 hrs; type: functional, cell-based
PBMC [22] = assay: Immunostimulatory activity against human PBMC assessed as MCP-1 production at 22 uM after 72 hrs; type: functional, cell-based; outline: as §2
PBMC [23] = assay: Immunostimulatory activity against human PBMC assessed as suppression of IL-4 production at 21 uM after 72 hrs; type: functional; outline: as §2
PBMC [24] = assay: Immunostimulatory activity against human PBMC assessed as suppression of IL-9 production at 21 uM after 72 hrs; type: functional; outline: as §2
PBMC [25] = assay: Immunostimulatory activity against human PBMC assessed as suppression of IL-13 production at 21 uM after 72 hrs; type: functional; outline: as §2
PBMC [26] = assay: Immunostimulatory activity against human PBMC assessed as suppression of IL-15 production at 21 uM after 72 hrs; type: functional; outline: as §2
PBMC [27] = assay: Immunostimulatory activity against human PBMC assessed as suppression of PDGF production at 21 uM after 72 hrs; type: functional; outline: as §2
PBMC [28] = assay: Immunostimulatory activity against human PBMC assessed as suppression of IL-9 production at 22 uM after 72 hrs; type: functional; outline: as §2
PBMC [29] = assay: Immunostimulatory activity against human PBMC assessed as suppression of G-CSF production at 22 uM after 72 hrs; type: functional; outline: as §2
[30] = tested on: Human immunodeficiency virus 1; assay: Ratio of EC90 to EC50 for R5 tropic HIV-1 clade A isolate UG273 infected in human PBMC; type: functional
Outline: (§4)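 PBMCs from healthy donors were PHA-stimulated (2 μg/ml, 3 days, 37°C), then seeded at 0.5 × 10^6 per well with compound dilutions in RPMI 1640 with 10% FCS and IL-2 (25 U/ml). Virus was added at 250 pg p24 or p27/ml final. On day 12, supernatant HIV-1 p24 or HIV-2 p27 was measured by ELISA, giving EC50 and EC90.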

[31] = tested on: Human immunodeficiency virus 1; assay: Ratio of EC90 to EC50 for R5 tropic HIV-1 clade B isolate US2 infected in human PBMC; type: functional; outline: as §4
[32] = tested on: Human immunodeficiency virus 1; assay: Ratio of EC90 to EC50 for R5 tropic HIV-1 clade F isolate BZ163 infected in human PBMC; type: functional; outline: as §4
[33] = Cytotoxicity against mouse L1210 cells after 3 to 4 days; type: cell-based
[34] = Cytotoxicity against human C8166 cells after 3 to 4 days; type: cell-based
Outline: (§5)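 Cells seeded at 20,000–75,000 per well with compound dilutions, incubated 3–4 days at 37°C, and counted on a Coulter particle counter; CC50 is the concentration inhibiting proliferation by 50%.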

[35] = Cytotoxicity against human Molt4 cells after 3 to 4 days; type: cell-based; settings: MOLT-4 cells; outline: as §5
[36] = Cytotoxicity against human HeLa cells after 3 to 4 days; type: cell-based; outline: as §5
[37] = tested on: Human immunodeficiency virus 1; assay: Antiviral activity against HIV-1 3B infected in human CEM cells assessed as inhibition of virus-induced cytopathicity after 3 to 4 days by microscopic analysis; type: functional, organism-based; settings: Human immunodeficiency virus 1, 3B, CCRF-CEM; outline: as §1
[38] = tested on: Human immunodeficiency virus 1; assay: Antiviral activity against HIV-1 3B infected in human C8166 cells assessed as inhibition of virus-induced cytopathicity after 3 to 4 days by microscopic analysis; type: functional, organism-based; settings: Human immunodeficiency virus 1, 3B; outline: as §1

Row | Structure (SMILES) | CC50 [1] | CC50 [2] | pEC50 [3] | pEC50 [4] | pIC50 [5] | Activity [6] | pEC50 [7] | Activity (PBMC [8]) | Activity (PBMC [9]) | Activity (PBMC [10]) | Activity (PBMC [11]) | Activity (PBMC [12]) | Activity (PBMC [13]) | Activity (PBMC [14]) | Activity (PBMC [15]) | Activity (PBMC [16]) | Activity (PBMC [17]) | Activity (PBMC [18]) | Activity (PBMC [19]) | Activity (PBMC [20]) | other results
1 | CN[C@@H]1[C@H](O[C@@H]2OC[C@@H](O)[C@H](O)[C@H]2O)[C@@H](O)[C@H](O[C@H]2c3cc(C)c(C(=O)N[C@H](C)C(=O)O)c(O)c3-c3c(cc4c(c3O)C(=O)c3cc(OC)cc(O)c3C4=O)[C@@H]2O)O[C@@H]1C [PRADIMICIN A] | > 50 µM | > 50 µM | 5.37 | 5.47 | 4.80 | inactive | < 4.30 | inactive | inactive | inactive | inactive | inactive | inactive | inactive | inactive | inactive | inactive | inactive | inactive | inactive | Activity (PBMC [21]): inactive; Activity (PBMC [22]): inactive; fold change (FC) (PBMC [23]): 2; fold change (FC) (PBMC [24]): 2; fold change (FC) (PBMC [25]): 2; fold change (FC) (PBMC [26]): 2; fold change (FC) (PBMC [27]): 2; fold change (FC) (PBMC [28]): 2; fold change (FC) (PBMC [29]): 2; Ratio [30]: 2; Ratio [31]: 2; Ratio [32]: 2; CC50 [33]: > 50 µM; CC50 [34]: > 50 µM; CC50 [35]: > 50 µM; CC50 [36]: > 50 µM; pEC50 [37]: 5.23; pEC50 [38]: 5.59
2 | CN[C@@H]1[C@H](O[C@@H]2O[C@H](CO)[C@@H](O)[C@H](OS(=O)(=O)O)[C@H]2O)[C@@H](O)[C@H](O[C@H]2c3cc(C)c(C(=O)N[C@H](C)C(=O)O)c(O)c3-c3c(cc4c(c3O)C(=O)c3cc(OC)cc(O)c3C4=O)[C@@H]2O)O[C@@H]1C [PRADIMICIN S] | > 230 µM | > 230 µM | 4.92 | 5.15 | 4.80 | inactive | < 4.30 | inactive | inactive | inactive | inactive | inactive | inactive | inactive | inactive | inactive | inactive | inactive | inactive | inactive | Activity (PBMC [21]): inactive; Activity (PBMC [22]): inactive; fold change (FC) (PBMC [23]): 2; fold change (FC) (PBMC [24]): 2; fold change (FC) (PBMC [25]): 2; fold change (FC) (PBMC [26]): 2; fold change (FC) (PBMC [27]): 2; fold change (FC) (PBMC [28]): 2; fold change (FC) (PBMC [29]): 2; Ratio [30]: 2; Ratio [31]: 2; Ratio [32]: 2; CC50 [33]: > 230 µM; CC50 [34]: > 230 µM; CC50 [35]: > 230 µM; CC50 [36]: > 230 µM; pEC50 [37]: 5.05; pEC50 [38]: 5.29
